Measurements taken from ChEMBL document CHEMBL3232716, “Tailoring cytotoxicity of antimicrobial peptidomimetics with high activity against multidrug-resistant Escherichia coli” (J Med Chem, 2014).
≈ marks a conversion by molar mass, not a printed value. Square brackets hold non-standard residues; d marks the D form. Peptide text beside a SMILES is read from it. hArg = N=C(N)NCCCC[C@H](N)C(=O)O; Nspe = C[C@H](NCC(=O)O)c1ccccc1; Nphe = O=C(O)CNCc1ccccc1

Assays:
[1] = system: HUVEC; assay: Cytotoxicity against HUVEC after 1 hr by MTS/PMS assay; type: cell-based; conditions: Homo sapiens
Procedure, shortened: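 HUVEC seeded at 15 000 cells/well on collagen-coated wells (0.6 μg/cm2), passage 4–10, grown to ~90% confluence over 21–25 h. Cells exposed to compound (0–2000 μM) in F-12K medium for 1 h at 37 °C. MTS 240 μg/mL with PMS 9.6 μg/mL in HBSS for 1.5–4 h, then A492. Viability referenced to 0.2% SDS and untreated cells; IC50 reported.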

[2] = Cytotoxicity against mouse NIH/3T3 cells after 1 hr by MTS/PMS assay; type: cell-based; conditions: NIH3T3, 1 h
Procedure, shortened: (§1)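 Monolayers (passage 4–10) grown ~21–25 h to ~90% confluence. Seeding per well: HeLa 8000, HepG2 23 000, NIH 3T3 22 000, IEC-6 16 000, Caco-2 25 000. Cells washed with HBSS/10 mM Hepes pH 7.4 and exposed 1 h at 37 °C, 50 rpm, to compound 0–2000 μM in culture medium. MTS 240 μg/mL/PMS 2.4 μg/mL for 1.5–4 h, A492. Viability referenced to SDS and untreated controls; IC50 from one biological replicate in triplicate.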

[3] = system: Staphylococcus aureus; assay: Antibacterial activity against methicillin-resistant Staphylococcus aureus ATCC 33591 after 18 hrs by microdilution broth method; type: functional
Procedure, shortened: (§2)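 CLSI broth microdilution. […] Incubated 35 °C in ambient air for 18 h. MIC taken as the lowest concentration with no visible growth versus the compound-free control. Reported as median and range of three independent biological replicates run on separate days.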

[4] = system: Escherichia coli; assay: Antibacterial activity against extended-spectrum beta-lactamase producing multidrug-resistant and colistin-susceptible Escherichia coli CTX-M-15 clinical isolate Aar 11 after 18 hrs by microdilution broth method; type: functional
[5] = system: HeLa; assay: Cytotoxicity against human HeLa cells after 1 hr by MTS/PMS assay; type: cell-based; procedure, shortened: as §1
[6] = system: Caco-2; assay: Cytotoxicity against human Caco2 cells after 1 hr by MTS/PMS assay; type: cell-based; conditions: Caco-2, 1 h; procedure, shortened: as §1
[7] = system: HepG2; assay: Cytotoxicity against human HepG2 cells after 1 hr by MTS/PMS assay; type: cell-based; conditions: HepG2, 1 h; procedure, shortened: as §1
[8] = system: Enterococcus faecium; assay: Antibacterial activity against vancomycin-resistant Enterococcus faecium ATCC 700221 after 18 hrs by microdilution broth method; conditions: ATCC 700221, 18 h
[9] = system: Escherichia coli; assay: Antibacterial activity against NDM-1 producing Escherichia coli clinical isolate 74859898 after 18 hrs by microdilution broth method; type: functional
[10] = system: Escherichia coli; assay: Antibacterial activity against Escherichia coli ATCC 25922 after 18 hrs by microdilution broth method; type: functional; procedure, shortened: as §2
[11] = Binding affinity to cholesterol containing synthetic POPC/POPG liposomal membrane at 20 uM by circular dichroism analysis; type: physicochemical; conditions: artificial membrane
Procedure, shortened: (§3)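 CD spectra recorded with 20 μM test compound and 2 mM liposomes in 10 mM Tris buffer, pH 7.5. Liposomes were roughly 100 nm: POPC/POPG 7:3 (bacterial model) or POPC/POPG/cholesterol 5:3:2 (mammalian model). Lipid concentration was standardized by enzymatic phospholipid colorimetric assay.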

[12] = Binding affinity to synthetic POPC/POPG liposomal membrane at 20 uM by circular dichroism analysis; type: physicochemical; conditions: artificial membrane; procedure, shortened: as §3
[13] = system: Acinetobacter baumannii; assay: Antibacterial activity against multidrug-resistant Acinetobacter baumannii clinical isolate E2-1228625 after 18 hrs by microdilution broth method; type: functional
[14] = Hemolytic activity in human RBC after 1 hr; type: ADME, cell-based; conditions: Erythrocyte
Procedure, shortened: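 Fresh human erythrocytes washed in PBS pH 7.4. A 0.5% v/v suspension was mixed 1:1 with 2-fold dilutions of compound (8–1024 μM) and incubated 1 h at 37 °C, then centrifuged. Supernatant hemoglobin read at OD414. Melittin 400 μg/mL set 100% lysis and PBS set 0%. Value is the concentration giving 50% lysis.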

[15] = Cytotoxicity against rat IEC-6 cells after 1 hr by MTS/PMS assay; type: cell-based; conditions: IEC-6, 1 h; procedure, shortened: as §1
[16] = system: Enterococcus faecalis; assay: Antibacterial activity against vancomycin-resistant Enterococcus faecalis ATCC 700221 after 18 hrs by microdilution broth method; type: functional
Procedure, shortened: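 CLSI broth microdilution. Incubated 35 °C in ambient air for 18 h. MIC taken as the lowest concentration with no visible growth versus the compound-free control. Reported as median and range of three independent biological replicates run on separate days.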

[17] = clinical isolate 74859898, 18 h
[18] = clinical isolate E2-1228625, 18 h

What does the source list for `CC(=O)N[C@@H](CCCCN)C(=O)N(CCC(=O)N[C@@H](CCCCNC(=N)N)C(=O)N(CCC(=O)N[C@@H](CCCCN)C(=O)N(CCC(=O)N[C@@H](CCCCNC(=N)N)C(=O)N(CCC(=O)N[C@@H](CCCCN)C(=O)N(CCC(=O)N[C@@H](CCCCNC(=N)N)C(=O)N(CCC(=O)N[C@@H](CCCCN)C(=O)N(CCC(N)=O)Cc1ccccc1)Cc1ccccc1)Cc1ccccc1)Cc1ccccc1)Cc1ccccc1)Cc1ccccc1)Cc1ccccc1`?
IC50 [1]: 458 µM; IC50 [2]: 172 µM; MIC ([3]; ATCC 33591, 18 h): 16 µM (≈ 35.4 µg/mL); MIC ([4]; CTX-M-15, 18 h): 1 µM (≈ 2.21 µg/mL); IC50 [5]: 77 µM; IC50 [6]: 353 µM; IC50 [7]: 116 µM; MIC [8]: 16 µM (≈ 35.4 µg/mL); MIC [9, 17]: 1 µM (≈ 2.21 µg/mL); MIC ([10]; ATCC 25922, 18 h): 1 µM (≈ 2.21 µg/mL); Activity [11]: Not Active; Activity [12]: Not Active; MIC [13, 18]: 4 µM (≈ 8.84 µg/mL); IC50 [14]: > 1020 µM; IC50 [15]: 266 µM

With `CC(=O)N[C@@H](CCCCN)C(=O)N(CC(=O)N[C@@H](CCCCNC(=N)N)C(=O)N(CC(=O)N[C@@H](CCCCN)C(=O)N(CC(=O)N[C@@H](CCCCNC(=N)N)C(=O)N(CC(=O)N[C@@H](CCCCN)C(=O)N(CC(=O)N[C@@H](CCCCNC(=N)N)C(=O)N(CC(N)=O)Cc1ccccc1)Cc1ccccc1)Cc1ccccc1)Cc1ccccc1)Cc1ccccc1)Cc1ccccc1` (Ac-K[Nphe][hArg][Nphe]K[Nphe][hArg][Nphe]K[Nphe][hArg][Nphe]-NH2) as the molecule, how does the IC50 [1] read?
The IC50 was over 1000 µM.

What about the IC50 [2] of the same molecule?
The IC50 was 635 µM.

What about the MIC ([3]; ATCC 33591, 18 h) of the same molecule?
Its MIC is 64 µM (≈ 118 µg/mL).

And the MIC ([4]; CTX-M-15, 18 h)?
The MIC was 2 µM (≈ 3.67 µg/mL).

And the IC50 [5]?
The IC50 was 316 µM.

What about the IC50 [6] of the same molecule?
Its IC50 is over 1000 µM.

What about the IC50 [7] of the same molecule?
The IC50 was 698 µM.

What about the MIC [8] of the same molecule?
Its MIC is 32 µM (≈ 58.8 µg/mL).

What about the MIC [9, 17] of the same molecule?
Its MIC is 1 µM (≈ 1.84 µg/mL).

And the MIC ([10]; ATCC 25922, 18 h)?
Its MIC is 2 µM (≈ 3.67 µg/mL).

What about the Activity [11] of the same molecule?
Its Activity is “Not Active”.

And the Activity [12]?
The Activity was “Not Active”.

What about the MIC [13, 18] of the same molecule?
Its MIC is 64 µM (≈ 118 µg/mL).

And the IC50 [14]?
Its IC50 is over 1020 µM.

And the IC50 [15]?
Its IC50 is 636 µM.

With `CC(=O)N[C@@H](CCCCN)C(=O)N(CC(=O)N[C@@H](CCCCNC(=N)N)C(=O)N(CC(=O)N[C@@H](CCCCN)C(=O)N(CC(=O)N[C@@H](CCCCNC(=N)N)C(=O)N(CC(=O)N[C@@H](CCCCN)C(=O)N(CC(=O)N[C@@H](CCCCNC(=N)N)C(=O)N(CC(=O)N[C@@H](CCCCN)C(=O)N(CC(N)=O)[C@@H](C)c1ccccc1)[C@@H](C)c1ccccc1)[C@@H](C)c1ccccc1)[C@@H](C)c1ccccc1)[C@@H](C)c1ccccc1)[C@@H](C)c1ccccc1)[C@@H](C)c1ccccc1` (Ac-K[Nspe][hArg][Nspe]K[Nspe][hArg][Nspe]K[Nspe][hArg][Nspe]K[Nspe]-NH2) as the molecule, how does the IC50 [1] read?
Its IC50 is 145 µM.

What about the IC50 [2] of the same molecule?
Its IC50 is 67 µM.

What about the MIC ([3]; ATCC 33591, 18 h) of the same molecule?
The MIC was 16 µM (≈ 35.4 µg/mL).

What about the MIC ([4]; CTX-M-15, 18 h) of the same molecule?
Its MIC is 2 µM (≈ 4.42 µg/mL).

And the IC50 [5]?
The IC50 was 21 µM.

What about the IC50 [6] of the same molecule?
The IC50 was 182 µM.

What about the IC50 [7] of the same molecule?
The IC50 was 35 µM.

What about the MIC [8] of the same molecule?
Its MIC is 4 µM (≈ 8.84 µg/mL).

And the MIC [9, 17]?
Its MIC is 1 µM (≈ 2.21 µg/mL).

And the MIC ([10]; ATCC 25922, 18 h)?
Its MIC is 1 µM (≈ 2.21 µg/mL).

What about the Activity [11] of the same molecule?
Its Activity is “Not Active”.

What about the Activity [12] of the same molecule?
The Activity was “Not Active”.

What about the MIC [13, 18] of the same molecule?
The MIC was 1 µM (≈ 2.21 µg/mL).

And the IC50 [15]?
Its IC50 is 30 µM.

What does the source list for `CC(=O)N[C@@H](CCCCNC(=N)N)C(=O)N(CC(=O)N[C@@H](CCCCN)C(=O)N(CC(=O)N[C@@H](CCCCNC(=N)N)C(=O)N(CC(=O)N[C@@H](CCCCN)C(=O)N(CC(=O)N[C@@H](CCCCNC(=N)N)C(=O)N(CC(N)=O)Cc1ccccc1)Cc1ccccc1)Cc1ccccc1)Cc1ccccc1)Cc1ccccc1` (Ac-[hArg][Nphe]K[Nphe][hArg][Nphe]K[Nphe][hArg][Nphe]-NH2)?
IC50 [1]: > 1000 µM; IC50 [2]: > 1000 µM; MIC ([3]; ATCC 33591, 18 h): 128 µM (≈ 200 µg/mL); MIC ([4]; CTX-M-15, 18 h): 16 µM (≈ 25 µg/mL); IC50 [5]: 506 µM; IC50 [6]: > 1000 µM; IC50 [7]: 980 µM; MIC [8]: 128 µM (≈ 200 µg/mL); MIC [9, 17]: 8 µM (≈ 12.5 µg/mL); MIC ([10]; ATCC 25922, 18 h): 8 µM (≈ 12.5 µg/mL); Activity [11]: Not Active; Activity [12]: Not Active; MIC [13, 18]: > 128 µM; IC50 [15]: 972 µM

For `CC(=O)N[C@@H](CCCCNC(=N)N)C(=O)N(CC(=O)N[C@@H](CCCCN)C(=O)N(CC(=O)N[C@@H](CCCCNC(=N)N)C(=O)N(CC(=O)N[C@@H](CCCCN)C(=O)N(CC(=O)N[C@@H](CCCCNC(=N)N)C(=O)N(CC(N)=O)[C@@H](C)c1ccccc1)[C@@H](C)c1ccccc1)[C@@H](C)c1ccccc1)[C@@H](C)c1ccccc1)[C@@H](C)c1ccccc1` (Ac-[hArg][Nspe]K[Nspe][hArg][Nspe]K[Nspe][hArg][Nspe]-NH2), which IC50 [1] is on record?
The IC50 was 398 µM.

And the IC50 [2]?
Its IC50 is 210 µM.

And the MIC ([3]; ATCC 33591, 18 h)?
The MIC was 32 µM (≈ 52.2 µg/mL).

And the MIC ([4]; CTX-M-15, 18 h)?
The MIC was 8 µM (≈ 13.1 µg/mL).

And the IC50 [5]?
Its IC50 is 165 µM.

And the IC50 [6]?
The IC50 was 583 µM.

And the IC50 [7]?
The IC50 was 141 µM.

What about the MIC [8] of the same molecule?
Its MIC is 8 µM (≈ 13.1 µg/mL).

And the MIC [9, 17]?
The MIC was 8 µM (≈ 13.1 µg/mL).

What about the MIC ([10]; ATCC 25922, 18 h) of the same molecule?
Its MIC is 8 µM (≈ 13.1 µg/mL).

What about the Activity [11] of the same molecule?
Its Activity is “Not Active”.

What about the Activity [12] of the same molecule?
Its Activity is “Not Active”.

And the MIC [13, 18]?
Its MIC is 16 µM (≈ 26.1 µg/mL).

And the IC50 [15]?
The IC50 was 146 µM.

With GENTAMICIN as the molecule, how does the MIC [3] read?
Its MIC is 0.5 µM.

And the MIC [4]?
Its MIC is 32 µM.

And the MIC [9]?
Its MIC is over 128 µM.

And the MIC [10]?
Its MIC is 0.25 µM.

And the MIC [16]?
The MIC was over 128 µM.

And the MIC [13]?
The MIC was over 128 µM.
